Compound activity (PubChem)
An excerpt weighted towards active compounds, which were near 1.5% of everything screened.
PPC-1+TRAIL kill: compounds killing PPC-1 cancer cells with TRAIL present (potentiator screen, no TRAIL-free arm); PPC-1 cells + TRAIL, ATPLite viability luminescence; hit rate 0.41% among 220,000; AID 1443; cell killing (% activity), % at 4 µM or 5 µM;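 active = cell killing above 50% in the first pass at 4 µM, then a duplicate retest at 5 µM averaging 50% or more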;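 note: plate controls were cells with TRAIL plus DMSO for no effect and medium-only wells lacking cells for full effect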
C8 TRAIL sens: caspase-8 TRAIL sensitization. hit rate 1% among 360,000. inhibition (viability loss, TRAIL sensitization), % at 10 µM. NB7+C8 cells + TRAIL, ATPlite viability luminescence;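 active = compounds causing at least 50% loss of cell viability in the single-dose screen, relative to plate controls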
FLuc act counter: firefly luciferase counter-screen for stimulation assays; P08659; ATPlite luciferase biochemical, luminescence, 10 min; 0 = ATP-free wells, 1 = DMSO control; activation factor at 10 µM; 200,000 tested, under 10 active; AID 1027;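 active = luciferase activation factor, scaled between plate controls, of at least 2 with compound at 10 µM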
Target sequence (P08659 whole entry, looked up): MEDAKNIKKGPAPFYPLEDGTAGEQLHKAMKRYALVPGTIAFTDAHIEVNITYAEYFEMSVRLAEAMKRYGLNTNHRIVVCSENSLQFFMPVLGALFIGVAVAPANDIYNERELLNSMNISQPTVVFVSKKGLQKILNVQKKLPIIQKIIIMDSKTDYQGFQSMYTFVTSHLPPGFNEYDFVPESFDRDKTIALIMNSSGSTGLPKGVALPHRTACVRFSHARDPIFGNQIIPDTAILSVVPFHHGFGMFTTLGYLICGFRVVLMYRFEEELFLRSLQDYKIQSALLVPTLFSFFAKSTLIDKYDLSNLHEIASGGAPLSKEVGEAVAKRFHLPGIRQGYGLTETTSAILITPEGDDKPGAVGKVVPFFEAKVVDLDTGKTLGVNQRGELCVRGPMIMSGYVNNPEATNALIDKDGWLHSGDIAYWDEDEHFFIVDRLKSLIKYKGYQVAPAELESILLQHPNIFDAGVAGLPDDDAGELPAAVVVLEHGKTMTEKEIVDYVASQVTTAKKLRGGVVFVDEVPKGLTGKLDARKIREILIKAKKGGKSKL
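Assay system: Luciferase/luciferin detection reagent, cell-free biochemical luciferase assay / Read-out: luciferase activation / Benchmarks: No-ATP low control, compound-free enzyme-plus-ATP high control / Medium: PBS buffer for ATP / Detection: luminescence measurement of luciferase light output / Schedule: 10 min at ambient temperature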
FLuc inhib CS: counter-screen for luciferase assay inhibitors: firefly luciferase inhibition; P08659; hit rate 1.5% among 200,000; inhibition, % at 10 µM; ATPLite firefly luciferase biochemical luminescence, 10 min;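 active = inhibition above about 50% when tested at 10 µM, limit read from the data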
Starred values were filed as active, the others as inactive; / = no result given.

SMILES | PPC-1+TRAIL kill | C8 TRAIL sens | FLuc act counter | FLuc inhib CS
C[C@@H]1CN([C@H](C)CO)C(=O)CCCn2nncc2CO[C@@H]1CN(C)S(=O)(=O)c1cccc(F)c1 | / | 0 | / | /
Cc1ccc2nc(-c3ccc(NC(=O)CCS(=O)(=O)c4ccccc4)cc3)sc2c1 | 45 | 88* | 0.9 | 11
CC(C)N(C(=O)Cn1cc(S(=O)(=O)CC(=O)Nc2ccccc2)c2ccccc21)C(C)C | / | -2 | / | /
COc1ccc(OC)c(N(CCN2C(=O)c3ccccc3C2=O)C(=O)CCl)c1 | / | 94* | / | /
CCOc1ccc(NC(=O)CCC(=O)Nc2nnc(CC)s2)cc1 | / | 22 | / | /
NC(=S)NN=C1C=CCCC1 | / | -2 | / | /
Cc1cccc(-n2ncc3c(N4CC(C)CC(C)C4)ncnc32)c1 (configuration not stated) | 14 | 20 | 0.8 | 19
CCOC(=O)N1CCN(C(=O)c2cc(-c3ccncc3)nc3ccccc23)CC1 | / | 28 | / | /
CCOC(=O)C1=NN(c2ccc(C)cc2)CC1C(=O)OC (configuration not stated) | 22 | 4 | 1 | -2
Cc1cc(C)n(S(=O)(=O)c2ccccc2[N+](=O)[O-])n1 | / | -13 | / | /
O=C(Nc1ccc(CN2CCCCC2)cc1)Nc1ccccc1Cl | 6 | 11 | 1 | 4
COc1cccc(/C=C2\SC(=S)N(c3cccnc3)C2=O)c1OC | 5 | -1 | 0.3 | 67*
CCOC(=O)N1CCN(C(=O)CSc2nnc(-c3ccc(C(C)(C)C)cc3)o2)CC1 | 23 | 40 | 0.5 | 53*
CC(OC(=O)c1cc(O)c2ccccc2c1O)C(=O)Nc1ccc(C(N)=O)cc1 (configuration not stated) | / | 57* | / | /
COc1cccc2sc(N(C)c3ccccc3)nc12 | 39 | 60* | 0.1 | 85*
O=C(OCc1ccccc1)N1CCC2CC1c1ccc(-c3cccc(F)c3)cc12 (configuration not stated) | / | -3 | / | /
O=c1c2c(nc3cc(-c4ccccc4Cl)[nH]n13)CCS2 | 37 | 36 | 0.3 | 74*
O=C(Nc1ccc(N2CCCCC2)cc1)c1ccc(F)cc1F | 14 | 36 | / | /
CN(Cc1ccccc1)C(=O)CCS(=O)(=O)c1ccc2c(c1)NC(=O)CS2 | / | -11 | / | /
C(=N\Nc1nncc2ccccc12)/c1ccccn1 | / | 81* | / | /
O=C(OCC(=O)c1cccs1)c1ccccc1 | 8 | 0 | 0.5 | 50*
CC(C)Cc1nc2oc3c(Cl)ncnc3c2c2c1CCCC2 | 3 | 67* | / | /
COCCn1nnnc1C(c1ccc(OC)c(OC)c1)N1CCN(c2nc3ccccc3s2)CC1 (configuration not stated) | 71* | -13 | 1.1 | -7
Cc1cc(C(=O)COC(=O)c2ccc[nH]c2=O)c(C)n1-c1ccc(F)cc1 | 45 | 52* | 0.2 | 79*
CCCn1c(C)cc(C(=O)COC(=O)c2cc(=O)[nH]c3ccccc23)c1C | / | 57* | / | /
SMILES | PPC-1+TRAIL kill | C8 TRAIL sens | FLuc act counter | FLuc inhib CS
O=C(COC(=O)c1cc(S(=O)(=O)N2CCOCC2)ccc1Cl)Nc1ccccc1Cl | / | -1 | / | /
COC(=O)c1ccc(-c2nc(-c3cccs3)no2)cc1 | 34 | 58* | 0.3 | 72*
COc1ccc2nc(C(c3ccc(C)cc3)n3c(-c4ccccc4Br)nc4ccccc43)[nH]c2c1 (configuration not stated) | / | 19 | / | /
CC(=O)Oc1ccccc1/C=C/c1nc2ccccc2c(=O)o1 | / | 82* | / | /
O=C1CC(c2ccc3c(c2)OCCO3)Oc2ccc([N+](=O)[O-])cc21 (configuration not stated) | / | 64* | / | /
CCN(Cc1ccccc1)S(=O)(=O)c1ccc(C(=O)N(CCCN(C)C)c2nc3cc(C)cc(C)c3s2)cc1 | / | 75* | / | /
C/C(=N\N=C(N)N)c1ccc(Cl)c(Cl)c1 | 18 | 18 | 1.1 | -5
CC(=O)c1ccc(NC(=O)c2cccc(N3C(=O)c4ccccc4C3=O)c2)cc1 | / | 8 | / | /
O=C(Nc1ccccn1)c1ccc2c(c1)OCO2 | 6 | 8 | 0.5 | 47
CC(/C=C/c1cccc([N+](=O)[O-])c1)=N/NC(=O)c1cccnc1 | 12 | 10 | 1.1 | -6
COCCNC(=O)c1ccc2c3n(nc2c1)-c1ccc(Cl)cc1CO3 | 26 | 14 | / | /
CSc1ccc(/C=N/Nc2nc(C)cc(=O)[nH]2)cc1 | 22 | 27 | 0.3 | 68*
CCCCNC(=O)C1C(c2ccc(OC)cc2)=Nc2ccccc2N1C(=O)c1ccc2ncccc2c1 (configuration not stated) | / | -1 | / | /
O=C(Nc1ccc(N2CCCC2)c(Cl)c1)c1cccs1 | 41 | 27 | 0.3 | 66*
CCCNC(=O)COC(=O)c1ccccc1OCC(=O)Nc1ccc(Br)cc1 | 23 | -8 | 1 | -1
Cc1ccc(-c2nnc(NC(=O)c3ccco3)s2)cc1 | / | 68* | / | /
Cc1cc(C)cc(NC(=O)/C(C#N)=C/c2cn(CC(=O)NCc3ccco3)c3ccccc23)c1 | 50* | 66* | 1 | -4
O=C(O)CCn1nnc(-c2ccccc2)n1 | 12 | 6 | 1 | -4
CCC(=O)N(Cc1cc2ccccc2[nH]c1=O)c1ccccc1OC | / | -13 | / | /
O=C(COc1ccc(Cl)cc1Cl)Nc1ccccc1F | / | 58* | / | /
COc1ccc(C2c3ccc4ccccc4c3Oc3ncn(CCCN(C)C)c(=N)c32)cc1 (configuration not stated) | / | 58* | / | /
Fc1ccccc1CSc1nc2ccccc2[nH]1 | 39 | 25 | 0.5 | 51*
C=CCn1c(/N=C/c2ccc(N(C)C)cc2)nc2ccccc21 | 0 | -3 | 0.1 | 94*
Nc1c(C(=O)O)cnc2c(-c3ccc(Cl)cc3)cnn12 | 34 | 20 | 0.4 | 58*
CN1CCN(C(=O)c2ccc(Cc3cn(C)c4ccccc34)nc2)CC1 | / | -7 | / | /
SMILES | PPC-1+TRAIL kill | C8 TRAIL sens | FLuc act counter | FLuc inhib CS
Oc1ccc(-c2cn3cc(C(F)(F)F)ccc3n2)cc1 | 85* | 89* | 0.1 | 95*
COc1ccc(-c2cn3ccccc3n2)cc1[N+](=O)[O-] | 36 | 61* | 0.2 | 79*
Nc1ccc(N=Nc2ccc(N)cc2)cc1 | 18 | 48 | 0.4 | 64*
Cc1ccc(N2Cc3ccccc3C2=O)cc1 | / | 58* | / | /
Cc1ccc(-n2ncc3c2CCCC3NC(=O)CSc2ccccn2)cc1C (configuration not stated) | / | -3 | / | /
CC#CC(=O)N1CCC(C(=O)Nc2ccc(Oc3ccccc3)nc2)CC1 | / | -2 | / | /
COc1cc(C(=O)Nc2cc(-c3nc4cc(C)ccc4o3)ccc2C)cc(OC)c1OC | 34 | 36 | 0.5 | 51*
Cc1ccc(CNC(=O)CCC2CCCN(Cc3cccc4cccnc34)C2)o1 (configuration not stated) | -5 | 13 | 1 | -3
CN1OC[C@@H]2CN(Cc3cc(Cl)cc(Cl)c3)[C@H](c3cccc(-c4ccccc4)c3)C[C@@H]21 | / | 12 | / | /
O=C(CCN1C(=O)NC2(CCCC2)C1=O)Nc1ccc(-c2nc3ccccc3s2)cc1 | / | 56* | / | /
Cc1ccc(S(=O)(=O)Nc2ccc3c(c2)OCCO3)c(C)c1NS(C)(=O)=O | / | -4 | / | /
COc1cc2ccccc2cc1C(=O)Nc1sc2c(c1C(N)=O)CCN(C(C)C)C2 | / | 83* | / | /
CCOc1ccc(NC(=O)c2cnsn2)cc1 | -7 | 29 | 0.4 | 61*
CCOC(=O)C1=C2NC(=O)c3ccccc3N2C(=O)C1 | 6 | -6 | 1 | -4
COc1ccc(CNC(=O)c2coc(=O)c3ccccc23)cc1 | -4 | 1 | 1 | 2
C[C@@H]1CN([C@@H](C)CO)C(=O)CCCn2nncc2CO[C@@H]1CN(C)C(=O)Nc1ccc(N2CCCCC2)cc1 | / | -2 | / | /
Cc1ccc2nc(-c3ccc(NC(=O)COC(=O)c4ccc(=O)[nH]c4)cc3)sc2c1 | 50* | 49 | 0.5 | 50*
